Measurements taken from publication PMC4170804 (Bioorganic & medicinal chemistry, 2013).
Like-named read-outs stand apart in the source and are kept apart here. Values belong to the molecule of their own block, whether it stands above or below them.

What was measured:
L1210 cells = assay: Antiproliferative assay, murine leukemia L1210 cells; format: cell-based; conditions: Mus musculus, L1210, 48 h, read-out: IC50 ± SD, L1210
HeLa cells [1] = assay: Antiproliferative assay, human cervix carcinoma HeLa cells; format: cell-based; conditions: 48 h, read-out: IC50 ± SD, HeLa
FM3A/0 cells = assay: Antiproliferative assay, murine mammary carcinoma FM3A/0 cells; format: cell-based; conditions: for IC50: read-out: IC50 ± SD, FM3A/0
Molt4/C8 cells = assay: Antiproliferative assay, human T-leukemia Molt4/C8 cells; format: cell-based; conditions: for IC50: Homo sapiens, Molt4/C8, 48 h, read-out: IC50 ± SD, Molt4/C8
bovine brain tubulin = assay: Inhibition of tubulin polymerization; format: biochemical; conditions: greater than that of 1
HOS, OST TK- cells = assay: Antiproliferative assay, osteosarcoma HOS, OST TK-; format: cell-based; conditions: Homo sapiens, read-out: IC50 ±SD, HOS, OST TK-
In short: (§1)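 Cells were seeded at 300,000–500,000 cells/mL and mixed 1:1 with serial dilutions of test compound. They were incubated 48 h at 37 °C, and cell number was counted with a Coulter counter.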

HeLa cells [2] = assay: Flow cytometric cell cycle analysis, HeLa; format: cell-based, human; conditions: 24 h
In short: (§2)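 Exponentially growing cells (5 × 105 for HeLa) were exposed to test compound at 15–250 nM for 24 h. Cells were fixed in ice-cold 70% ethanol, then treated with lysis buffer containing RNase A and 0.1% Triton X-100. After propidium iodide staining, DNA content was analysed by flow cytometry for cell-cycle distribution. Values are mean ± SEM of three independent experiments.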

tubulin = assay: Inhibition of [3H]colchicine binding to tubulin; design: species or system bovine; conditions: for Colchicine binding % ± SD (inhibition of [3H]colchicine binding): tubulin 1 µM, colchicine 5 µM, tested compound 5 µM
Jurkat cells [3] = assay: Antiproliferative assay, T-leukemia Jurkat; format: cell-based; conditions: Homo sapiens, read-out: IC50 ±SD, Jurkat
In short: as §1

MCF-7 cells = assay: Antiproliferative assay, mammary carcinoma MCF-7; format: cell-based; conditions: Homo sapiens, MCF7, read-out: IC50 ±SD, MCF-7
In short: as §1

[4] = system: cleaved caspase-3, cleaved caspase-9, PARP, Bcl-2, Mcl-1, XIAP in HeLa cells; assay: Western blot of caspases, PARP, Bcl-2, Mcl-1, XIAP in HeLa cells; format: cell-based, human
In short: (§3)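 HeLa cells were treated with test compound for 24 or 48 h, washed twice in ice-cold PBS, and lysed on ice for 30 min. Lysis buffer was T-PER with 300 mM NaCl, 1 mM orthovanadate, 2 mM AEBSF and protease inhibitors. Lysates were cleared at 15,000g (4 °C, 10 min). 20 µg protein went to SDS–PAGE, PVDF transfer and overnight blocking. Primary antibodies ran 2 h at room temperature, then HRP secondary and ECL. Membranes were stripped and reprobed for β-actin as loading control.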

[5] = system: panel of human and murine tumor cell lines; assay: Antiproliferative activity, panel of human and murine tumor cell lines; format: cell-based
In short: as §1

HeLa cells [6] = assay: Mitochondrial membrane potential; format: cell-based, human; conditions: 24 or 48 h
Jurkat cells [7] = assay: Flow cytometric cell cycle analysis, Jurkat; format: cell-based, human; conditions: 24 h
In short: as §2

PC-3 cells = assay: Antiproliferative assay, prostate PC-3; format: cell-based; conditions: Homo sapiens, PC-3, read-out: IC50 ±SD, PC-3
In short: as §1

HeLa cells [8] = assay: Annexin-V/PI apoptosis assay; format: cell-based, human; conditions: 24 h, further increased at 48 h even at 15 nM
[9] = system: wide panel of cancer cell lines; assay: Antiproliferative activity, wide panel of cancer cell lines; format: cell-based; conditions: read-out: IC50 against a wide panel of cancer cell lines
In short: as §1

Raji cells = assay: Antiproliferative assay, B-cell lymphoma Raji; format: cell-based; conditions: Homo sapiens, read-out: IC50 ±SD, Raji
In short: as §1

[10] = system: panel of human cancer cell lines; assay: Antiproliferative activity, panel of additional human cancer cell lines; format: cell-based; conditions: read-out: IC50 values against additional human cancer cell lines
In short: as §1

[11] = system: cyclin B, p-cdc2 Y15, cdc25C in HeLa cells; assay: Western blot of G2/M regulatory proteins in HeLa cells; format: cell-based, human
In short: as §3

HeLa cells [12] = assay: Mitochondrial ROS production; format: cell-based, human; conditions: 24 or 48 h, versus control cells
[13] = system: human pancreatic tumor (MIA PaCa-2) cells; conditions: cited from earlier work
CEM/0 cells = assay: Antiproliferative assay, human T-leukemia CEM/0 cells; format: cell-based; conditions: read-out: IC50 ± SD, CEM/0, 48 h, Coulter counter
[14] = system: epithelial carcinoma (A431) cells; conditions: cited from earlier work
[15] = at higher concentrations (range 15 to 250 nM)

SMILES: COC(=O)c1cc(CCc2ccccc2OC)sc1N [Compound 2f, Methyl 2-amino-5-[2-(2-methoxyphenyl)ethyl]thiophene-3-carboxylate]
IC50 (L1210 cells): 17 ± 5.3 µM
IC50 (HeLa cells [1]; Homo sapiens, HeLa): 15 ± 1.3 µM
IC50 (FM3A/0 cells; Mus musculus, FM3A/0, 48 h): 34 ± 5.6 µM

SMILES: CCOC(=O)c1cc(CCc2ccccc2OC)sc1N [Compound 2i, Ethyl 2-amino-5-[2-(2-methoxyphenyl)ethyl]thiophene-3-carboxylate]
IC50 (HeLa cells [1]; Homo sapiens, HeLa): 45 ± 6.2 µM
IC50 (Molt4/C8 cells): 6.9 ± 0.8 µM
IC50 (FM3A/0 cells; Mus musculus, FM3A/0, 48 h): 53 ± 7.2 µM

SMILES: CCOC(=O)c1cc(CCc2cc(OC)ccc2OC)sc1N [Compound 2b, Ethyl 2-amino-5-[2-(2,5-dimethoxyphenyl)ethyl]thiophene-3-carboxylate]
Colchicine binding % ± SD (inhibition of [3H]colchicine binding) (tubulin): 46 ± 0.9%
IC50 (HeLa cells [1]; Homo sapiens, HeLa): 0.31 µM
IC50 (Molt4/C8 cells): 1.1 ± 0.1 µM
IC50 (FM3A/0 cells; Mus musculus, FM3A/0, 48 h): 1.9 ± 0.5 µM

SMILES: COC(=O)c1cc(CCc2ccc(OC)cc2C)sc1N [Compound 2h, Methyl 2-amino-5-[2-(4-methoxy-2-methylphenyl)ethyl]thiophene-3-carboxylate]
IC50 (FM3A/0 cells; Mus musculus, FM3A/0, 48 h): 45 ± 16 µM

SMILES: CCOC(=O)c1c(N)sc(CCc2cc(OC)ccc2OC)c1C(=O)OCC [Compound 2e, Diethyl 2-amino-5-[2-(2,5-dimethoxyphenyl)ethyl]thiophene-3,4-dicarboxylate]
IC50 (L1210 cells): 34 ± 3.2 µM
IC50 (Molt4/C8 cells): 24 ± 2.2 µM
IC50 (FM3A/0 cells; Mus musculus, FM3A/0, 48 h): 33 ± 9.1 µM

SMILES: N#Cc1cc(CCc2ccccc2)sc1N [Compound 2m, 2-Amino-5-phenylethylthiophene-3-carbonitrile]
IC50 (HeLa cells [1]; Homo sapiens, HeLa): 35 ± 3.1 µM
IC50 (FM3A/0 cells; Mus musculus, FM3A/0, 48 h): 62 ± 3.2 µM

SMILES: COC(=O)c1c(N)sc(CCc2cc(OC)ccc2OC)c1C [Compound 2d, Methyl 2-amino-5-[2-(2,5-dimethoxyphenyl)ethyl]-4-methylthiophene-3-carboxylate]
IC50 (L1210 cells): 46 ± 3.2 µM
IC50 (HeLa cells [1]; Homo sapiens, HeLa): 35 ± 7.1 µM
IC50 (Molt4/C8 cells): 47 ± 16 µM
IC50 (FM3A/0 cells; Mus musculus, FM3A/0, 48 h): 44 ± 8.1 µM

SMILES: COC(=O)c1cc(CCc2cc(OC)ccc2OC)ccc1O [Compound 1, reference compound]
Colchicine binding % ± SD (inhibition of [3H]colchicine binding) (tubulin): 52 ± 4%
antiproliferative activity, MIA PaCa-2 [13]: active at low micromolar concentrations
IC50 (HeLa cells [1]; human cervix carcinoma HeLa, Coulter counter): 0.41 ± 0.08 µM
IC50 (CEM/0 cells): 440 ± 10 nM
fold less active in FM3A cells than the other cell lines examined (FM3A/0 cells; FM3A vs other cell lines): about 30 fold
IC50 (FM3A/0 cells; murine mammary carcinoma FM3A/0, 48 h, Coulter counter): 13 ± 0.2 µM
antiproliferative activity, A431 [14]: active at low micromolar concentrations

SMILES: CCOC(=O)c1cc(CCc2ccc(OC)cc2)sc1N [Compound 2j, Ethyl 2-amino-5-[2-(4-methoxyphenyl)ethyl]thiophene-3-carboxylate]
IC50 (L1210 cells): 20 ± 10 µM
IC50 (HeLa cells [1]; Homo sapiens, HeLa): 39 ± 0.2 µM
IC50 (Molt4/C8 cells): 0.34 ± 0.5 µM
IC50 values in Molt4/C8, in words (Molt4/C8 cells): submicromolar
IC50 (FM3A/0 cells; Mus musculus, FM3A/0, 48 h): 48 ± 5.2 µM

Continued, in another order:

IC50 (HeLa cells [1]; Homo sapiens, HeLa): 7.8 ± 2.1 µM
IC50 (Molt4/C8 cells): 2 ± 0.2 µM
IC50 (FM3A/0 cells; Mus musculus, FM3A/0, 48 h): 22 ± 3.1 µM
SMILES: COc1ccccc1CCc1cc(C#N)c(N)s1 [Compound 2k, 2-Amino-5-[2-(2-methoxyphenyl)ethyl]thiophene-3-carbonitrile]

IC50 (HOS, OST TK- cells): 24 ± 13 nM
inhibition of colchicine binding relative to 1 (tubulin; more active than 1): 1.5 fold
Colchicine binding % ± SD (inhibition of [3H]colchicine binding) (tubulin): 84 ± 5%
IC50 (Jurkat cells [3]): 12 ± 8 nM
IC50 (MCF-7 cells): 25 ± 1 nM
IC50 ([5]; read-out: IC50 values against panel of human and murine tumor cell lines): 35 to 130 nM
IC50 (PC-3 cells): 25 ± 13 nM
IC50 [9]: 17 to 130 nM
IC50 (Raji cells): 64 ± 25 nM
IC50 [10]: 12 to 86 nM
IC50 (FM3A/0 cells; Mus musculus, FM3A/0, 48 h): 0.056 ± 0.004 µM
SMILES: COc1ccc(OC)c(CCc2cc(C#N)c(N)s2)c1 [Compound 2c, 2-Amino-5-[2-(2,5-dimethoxyphenyl)ethyl]thiophene-3-carbonitrile]
tubulin assembly inhibitory activity relative to 1 (bovine brain tubulin): 3 fold
lowest concentration with a rise in G2/M cells (HeLa cells [2]): 30 nM
cells arrested in G2/M (HeLa cells [2]; [15]): more than 80%
caspase-9 activation ([4]; 50 and 100 nM, 24 h): early activation of caspase-9 at 24 h
caspase-3 and PARP activation ([4]; 50 and 100 nM, 48 h): activation of caspase-3 and of the caspase-3 substrate PARP
expression of anti-apoptotic proteins Bcl-2 and Mcl-1 ([4]; both concentrations used (50 and 100 nM)): remarkably reduced after a 24 h and disappeared after a 48 h treatment
expression of XIAP ([4]; concomitant with caspase activation): strongly reduced
enhancement of antiproliferative activity with respect to 1 ([5]; in four cell lines): 3–230 fold
cells with depolarized mitochondria (Δψmt, JC-1) (HeLa cells [6]): time and concentration-dependent increase in the proportion of cells with depolarized mitochondria
lowest concentration with a rise in G2/M cells (Jurkat cells [7]): 30 nM
cells arrested in G2/M (Jurkat cells [7]; [15]): more than 80%
annexin-V positive cells (apoptosis) (HeLa cells [8]): accumulation of annexin-V positive cells in a concentration-dependent manner
cyclin B1 expression ([11]; 50 and 100 nM, 24 and 48 h): marked increase in cyclin B1 expression
cdc25C phosphorylation state / expression ([11]; 50 and 100 nM, 24 h and 48 h): slower migrating forms of phosphatase cdc25C appeared at 24 h
phosphorylation of cdc2 (Tyr15) ([11]; after 24 h): dramatic de-phosphorylation of cdc2 (Tyr15)
ROS production (HE, H2-DCFDA) (HeLa cells [12]): induced the production of significant amounts of ROS

IC50 (HeLa cells [1]; Homo sapiens, HeLa): 19 ± 13 µM
IC50 (FM3A/0 cells; Mus musculus, FM3A/0, 48 h): 31 ± 27 µM
SMILES: COc1ccc(CCc2cc(C#N)c(N)s2)cc1 [Compound 2l, 2-Amino-5-[2-(4-methoxyphenyl)ethyl]thiophene-3-carbonitrile]

IC50 (L1210 cells): 50 ± 5.2 µM
IC50 (HeLa cells [1]; Homo sapiens, HeLa): 37 ± 6.1 µM
IC50 (FM3A/0 cells; Mus musculus, FM3A/0, 48 h): 52 ± 1 µM
SMILES: COC(=O)c1cc(-c2cc(OC)ccc2OC)sc1N [Compound 2n, Methyl 2-amino-5-(2,5-dimethoxyphenyl)thiophene-3-carboxylate]

Colchicine binding % ± SD (inhibition of [3H]colchicine binding) (tubulin): 52 ± 0.9%
IC50 (L1210 cells): 1.8 ± 0.1 µM
IC50 (HeLa cells [1]; Homo sapiens, HeLa): 0.77 ± 0.17 µM
IC50 values in Molt4/C8, in words (Molt4/C8 cells): submicromolar
IC50 (FM3A/0 cells; Mus musculus, FM3A/0, 48 h): 2.3 ± 0.6 µM
SMILES: COC(=O)c1cc(CCc2cc(OC)ccc2OC)sc1N [Compound 2a, Methyl 2-amino-5-[2-(2,5-dimethoxyphenyl)ethyl]thiophene-3-carboxylate]

IC50 (L1210 cells): 76 ± 3.2 µM
IC50 (HeLa cells [1]; Homo sapiens, HeLa): 71 ± 20 µM
SMILES: COc1ccc(OC)c(-c2cc(C#N)c(N)s2)c1 [Compound 2o, 2-Amino-5-(2,5-dimethoxyphenyl)thiophene-3-carbonitrile]
